In PubChem BioAssay:
Active and inactive are the calls of the source.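 Rule for the calls, unless noted: active = GFP response above 150% of the DMSO level; inconclusive = fewer than 70 events counted for a yeast strain; inactive = the rest.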

What was measured:
[1] = hit retest on RPL19A-GFP reporter strain – cell-based, S. cerevisiae, flow cytometry, cherry picks, mother/daughter gates, confirmation (AID 2270;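 active = GFP response below 50% of the DMSO control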); conditions: 3 h, at 10 µM, stronger effect = lower value, 100 = same GFP as DMSO wells
[2] = yeast TOR pathway reporter LAP4-GFP change – cell-based, cherry picks, flow cytometry, mother/daughter gates, confirmation (AID 2271;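 active = GFP response above 150% of the DMSO control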;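 note: ratio of sample to DMSO plate mean so 100% equals DMSO level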); conditions: S. cerevisiae LAP4-GFP strain, 3 h, at 10 µM, stronger effect = higher value, 100 means same as DMSO control
In short: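 Material: Alexa 633-stained baker's yeast GFP-fusion strain; Compound dosing: single test-compound dose, 10 µM final; Incubation: 30 °C, 3 h compound incubation, rotating; Detection: HT flow cytometry, GFP fluorescence channel; Control set: positive rapamycin (400 ng/mL), negative DMSO.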

[3] = TOR pathway reporter MEP2-GFP, retest of hits – S. cerevisiae, flow cytometry GFP, cherry picks, confirmation (AID 2272;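 active = GFP response above 150% of the DMSO control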;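 note: ratio of well signal to plate DMSO mean so 100% equals DMSO level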); conditions: S. cerevisiae MEP2-GFP strain, 3 h, at 10 µM, stronger effect = higher value
[4] = yeast AGP1-GFP fluorescence change, single-dose – cell-based, flow cytometry, S. cerevisiae, cherry picks, confirmation (AID 2273);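 note: median GFP channel fluorescence over the whole cell population gate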; conditions: S. cerevisiae AGP1-GFP strain, 3 h, at 10 µM
[5] = TOR pathway CIT2 reporter hit retest – S. cerevisiae, GFP fusion, cherry picks, mother/daughter gates, confirmation (AID 2274); conditions: S. cerevisiae CIT2-GFP strain, flow cytometry, 3 h, at 10 µM, stronger effect = higher value
[6] = measured here: daughter cell gate
[7] = measured here: mother cell gate
[8] = measured here: daughter cell gate response
[9] = measured here: mother cell gate response

Structure (SMILES)	GFP response vs DMSO [1]	GFP response vs DMSO [1, 6]	GFP response vs DMSO [1, 7]	GFP response relative to DMSO [2]	GFP response relative to DMSO [2, 8]	GFP response relative to DMSO [2, 9]	GFP response vs DMSO [3]	GFP response, % of DMSO [4]	GFP response, % of DMSO [5]	GFP response, % of DMSO [5, 6]	GFP response, % of DMSO [5, 7]
Cc1ccc(S(=O)(=O)N(Cc2ccccc2)Cc2ccco2)cc1	102% (inactive)	103%	104%	87.8% (inactive)	87.9%	90.1%	97.8% (inactive)	97.8% (inactive)	106% (inactive)	105%	104%
COc1cc(/C=C2\N=C(c3c(-c4ccccc4)noc3C)OC2=O)ccc1OC(C)=O	98.6% (inactive)	100%	98.9%	91.5% (inactive)	92.8%	89.7%	100% (inactive)	99.3% (inactive)	103% (inactive)	103%	101%
CCCOc1ccc(N2C(=O)CC(SCCN)C2=O)cc1 (stereo not drawn)	93.5% (inactive)	92.9%	94.6%	101% (inactive)	102%	99.3%	98.3% (inactive)	92.3% (inactive)	98.3% (inactive)	101%	96.1%
COc1cccc2c1Oc1ncccc1N(C(=O)CCC(=O)NCc1ccc(F)cc1)C2	98% (inactive)	98.1%	98.2%	101% (inactive)	101%	99.3%	102% (inactive)	96.6% (inactive)	105% (inactive)	105%	104%
CCCCc1[nH]nc2c1C1(C(=O)N(CC)c3ccccc31)C(C#N)=C(N)O2 (stereo not drawn)	105% (inactive)	101%	103%	98.2% (inactive)	97.5%	98.4%	101% (inactive)	106% (inactive)	102% (inactive)	97.4%	95.6%
Cc1onc(-c2c(Cl)cccc2Cl)c1NC(=O)NNc1c(Cl)cncc1Cl	99.8% (inactive)	99.4%	99.2%	103% (inactive)	102%	100%	100% (inactive)	97.2% (inactive)	99.7% (inactive)	101%	97.3%
CCC(=O)Oc1oc(-c2ccccc2)nc1C=Nc1ccc(C)cc1	103% (inactive)	103%	103%	111% (inactive)	113%	113%	126% (inactive)	102% (inactive)	108% (inactive)	110%	109%
CCOc1ccc(/C=C/C(=O)c2c(O)cc(C)oc2=O)cc1	95.1% (inactive)	96.1%	94.6%	120% (inactive)	113%	126%	106% (inactive)	107% (inactive)	93.1% (inactive)	94%	92.6%
N/C(Cc1ccc(Cl)c(Cl)c1)=N\OC(=O)c1cccs1	94.9% (inactive)	89.4%	83%	226% (active)	160%	206%	122% (inactive)	103% (inactive)	176% (active)	126%	159%
Cc1ccc(-c2nc3ccccn3c2NC(=O)c2ccco2)cc1	94.9% (inactive)	96.4%	95%	98.9% (inactive)	97.5%	98.4%	101% (inactive)	98.4% (inactive)	104% (inactive)	103%	104%
O=S(=O)(/N=C(/Nc1ccc(F)cc1F)c1ccc(Cl)cc1)c1ccccc1	101% (inactive)	101%	103%	96.5% (inactive)	96.5%	96.5%	102% (inactive)	96.9% (inactive)	96.4% (inactive)	98.3%	95.6%
CCOc1ccccc1C1N=C(c2ccc(OC)cc2)CC(c2ccccc2O)N1 (stereo not drawn)	102% (inactive)	103%	100%	106% (inactive)	99.7%	109%	105% (inactive)	102% (inactive)	110% (inactive)	108%	109%
Cc1c(CC(C)C)nc(N)c(C#N)c1-c1ccccc1	98.4% (inactive)	99.8%	99.7%	94.2% (inactive)	89.3%	92.6%	102% (inactive)	98.7% (inactive)	102% (inactive)	102%	100%
CCCCn1c(-c2csc3c2CCCC3)n[nH]c1=S	91.5% (inactive)	88.2%	94.1%	122% (inactive)	117%	128%	93.3% (inactive)	95.6% (inactive)	80.6% (inactive)	77.9%	80.5%
COc1ccc(C(=O)C2CCCN(C(=O)c3cccs3)C2)cc1F (stereo not drawn)	102% (inactive)	101%	101%	98.2% (inactive)	99.1%	98.4%	99% (inactive)	103% (inactive)	100% (inactive)	103%	99.3%
O=C1c2ccccc2C(=O)c2c([N+](=O)[O-])ccc(O)c21	82.2% (inactive)	91.2%	74.2%	122% (inactive)	114%	124%	110% (inactive)	106% (inactive)	92.2% (inactive)	93.7%	82.8%
Cc1cc(NC(=O)c2ccc3c(c2)OCCO3)ccc1NC(=O)c1cc2ccccc2o1	97.6% (inactive)	99.5%	96.5%	89.4% (inactive)	89.8%	91.3%	103% (inactive)	93.2% (inactive)	95.8% (inactive)	97.6%	97.1%

Structure (SMILES)	GFP response vs DMSO [1]	GFP response vs DMSO [1, 6]	GFP response vs DMSO [1, 7]	GFP response relative to DMSO [2]	GFP response relative to DMSO [2, 8]	GFP response relative to DMSO [2, 9]	GFP response vs DMSO [3]	GFP response, % of DMSO [4]	GFP response, % of DMSO [5]	GFP response, % of DMSO [5, 6]	GFP response, % of DMSO [5, 7]
COc1ccc(C2=CC(=O)N(Nc3ccccc3)C2=O)cc1	102% (inactive)	101%	95.8%	178% (active)	170%	172%	107% (inactive)	105% (inactive)	99.1% (inactive)	108%	90.2%
CCOC(=O)CCS(=O)(=O)c1nc(-c2ccccc2)cc(C(F)(F)F)n1	98.8% (inactive)	102%	93.5%	164% (active)	153%	170%	146% (inactive)	127% (inactive)	100% (inactive)	106%	92.3%
COC(=O)c1ccc(/C=N/OCC(=O)NCCc2ccc(OC)c(OC)c2)cc1	99% (inactive)	99%	98.7%	97.4% (inactive)	102%	97.2%	102% (inactive)	102% (inactive)	107% (inactive)	106%	107%
O=C(OCC(=O)N1CCN(C(=O)c2ccco2)CC1)c1cc(-c2ccc(F)cc2)nc2ccccc12	78.9% (inactive)	74.3%	74.5%	133% (inactive)	107%	138%	125% (inactive)	138% (inactive)	135% (inactive)	114%	136%
COc1ccccc1N1C(=O)CC(Sc2nccc(C)n2)C1=O (stereo not drawn)	101% (inactive)	98.6%	102%	95.7% (inactive)	95.9%	95.2%	99% (inactive)	99.6% (inactive)	98.8% (inactive)	93.8%	99.3%
Cc1cccn2c(=O)c(/C=C(\C#N)C(=O)NCc3ccccc3)c(N3CCC(C(N)=O)CC3)nc12	98.7% (inactive)	99%	97.5%	101% (inactive)	102%	101%	101% (inactive)	104% (inactive)	101% (inactive)	103%	103%
Nc1cc(N)nc(SCC(=O)N2CCc3ccccc32)n1	100% (inactive)	101%	99.7%	97.9% (inactive)	97.6%	96.1%	105% (inactive)	98.5% (inactive)	101% (inactive)	101%	101%
Cc1ccc(S(=O)(=O)c2ccc([N+](=O)[O-])cn2)cc1	93.2% (inactive)	99.5%	84.5%	185% (active)	156%	177%	139% (inactive)	115% (inactive)	103% (inactive)	114%	93.4%
CCOc1cccc(C(=O)Nc2ccc(NC(=O)c3cc4ccccc4o3)c(OC)c2)c1	96.2% (inactive)	96.4%	97.2%	91.5% (inactive)	91.2%	90.8%	98.3% (inactive)	94.8% (inactive)	103% (inactive)	103%	102%
O=C(N=Nc1c(O)[nH]c2ccccc12)c1ccco1	98.2% (inactive)	98.6%	97.8%	99.8% (inactive)	98.2%	102%	98.8% (inactive)	100% (inactive)	103% (inactive)	102%	102%
COc1ccc(CNC(=O)c2nc(S(=O)(=O)Cc3ccccc3)ncc2Cl)cc1	102% (inactive)	104%	101%	107% (inactive)	107%	108%	116% (inactive)	103% (inactive)	106% (inactive)	106%	105%
COc1cccc(N=Nc2ccc(O)c3ncccc23)c1	98.2% (inactive)	97.4%	98%	224% (active)	205%	228%	117% (inactive)	91.3% (inactive)	105% (inactive)	106%	99.7%
CCN(CC)C(=O)c1ccc(-c2cccs2)s1	95.4% (inactive)	94.6%	96.4%	107% (inactive)	106%	108%	94.1% (inactive)	99.9% (inactive)	98.3% (inactive)	97.2%	97.3%
Oc1c(C(Nc2nc3ccccc3s2)c2ccco2)ccc2cccnc12 (stereo not drawn)	98.9% (inactive)	98.7%	95.9%	149% (inactive)	132%	145%	112% (inactive)	97.7% (inactive)	100% (inactive)	103%	94.9%
O=C(c1ccc([N+](=O)[O-])o1)N1CCN(c2nc3ccc(F)cc3s2)CC1	99.8% (inactive)	100%	98.4%	111% (inactive)	109%	115%	105% (inactive)	87.7% (inactive)	101% (inactive)	103%	96.1%
COc1ccc(CC2=CC(=O)c3ccccc3C2=O)cc1	99.7% (inactive)	99.3%	99.3%	101% (inactive)	99.3%	102%	104% (inactive)	94.5% (inactive)	96.4% (inactive)	96.4%	94.5%
